# Source: PubChem BioAssay (several laboratories)
# Rows were chosen to be rich in hits. Some 2.6% of all compounds tested hit in one or more screens of this group.
# Platelet DG rel: modulates dense granule release in human platelets; human platelet-rich plasma, SFLLRN dense granule ATP release, luminescence; inhibition, %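 (compounds screened at 7.5 µM in platelet-rich plasma)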; 300,000 compounds, 0.22% hits; AID 1663;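 active = mean replicate score, as percent of positive control, at or above 50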
# SENP1 inh: SENP1 (human) catalytic domain inhibition | inhibition, % at 10 µM | 360,000 compounds, 0.21% hits | Q9P0U3 | AID 624204 | recombinant SENP1 catalytic domain, CyPet-SUMO1-YPet FRET cleavage;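 active = inhibition at least 30% at 10 µM, raw YFP signal under a set limit, fluorescence ratio 0.5 to 1.5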;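 note: 0% = enzyme with DMSO and 100% = no enzyme wells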
#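 Controls: no-enzyme wells low, DMSO-plus-enzyme wells high control. Test system: human recombinant His6-tagged SENP1 catalytic domain enzyme. Reagent: SFCypet-SUMO1-SFYpet FRET protein substrate, 25 nM final. Doses: one dose per compound, 10 µM, 0.5% DMSO. Detection: FRET, CFP and YFP emission. Timing: 50 min reaction at room temperature.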
# SENP8 block-1: blocks human SENP8 cleavage of Nedd8 substrate; recombinant SENP8, Nedd8 substrate fluorescence; inhibition, % at 20 µM; 360,000 compounds, 0.64% hits; AID 602440; in the data active = inhibition mostly above about 40%, no sharp cut-off; inactive = mostly below about 27%
# SENP6 inh: inhibitors of human SENP6 protease | Q9GZR1 | Recombinant SENP6 catalytic domain, aminoluciferin luminescence | inhibition, % at 10 µM | 330,000 compounds, 1.8% hits | AID 2599;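 active = inhibition above about 50% at the single tested dose, limit read from the data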;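 note: plate controls were DMSO wells with enzyme for no effect and DMSO wells lacking enzyme for full effect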
# Target sequence (Q9GZR1 628-1112 limits assumed): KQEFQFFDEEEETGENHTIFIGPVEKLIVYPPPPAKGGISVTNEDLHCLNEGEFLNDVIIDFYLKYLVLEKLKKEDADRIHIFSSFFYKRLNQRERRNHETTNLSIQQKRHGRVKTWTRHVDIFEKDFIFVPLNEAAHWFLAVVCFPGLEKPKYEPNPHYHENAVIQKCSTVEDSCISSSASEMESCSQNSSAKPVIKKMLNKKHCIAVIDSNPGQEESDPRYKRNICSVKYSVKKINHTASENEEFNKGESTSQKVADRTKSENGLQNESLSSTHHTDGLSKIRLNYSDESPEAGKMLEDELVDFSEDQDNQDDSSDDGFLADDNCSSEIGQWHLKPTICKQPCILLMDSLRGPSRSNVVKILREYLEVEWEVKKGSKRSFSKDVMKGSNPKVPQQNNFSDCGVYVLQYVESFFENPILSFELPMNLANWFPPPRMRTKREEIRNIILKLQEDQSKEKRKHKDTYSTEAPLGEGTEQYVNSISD
# SENP7 inh: SENP7 protease inhibition; recombinant SENP7, Z-RLRGG-aminoluciferin luminescence, 40 min; inhibition, % at 5 µM; 330,000 compounds, 1.5% hits;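 active = inhibition above about 50% at the single test dose, limit read from the data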;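 note: plate controls were DMSO with enzyme for no effect and no enzyme buffer wells for full effect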
# SENP8 block-2: inhibitors of human SENP8 protease; 330,000 compounds, 1.2% hits; inhibition, % at 10 µM; Q96LD8; purified SENP8, Z-RLRGG-aminoluciferin cleavage, luminescence; in the data active = inhibition above about 50%
# * = called active by the depositor; · = no result given.
SMILES,Platelet DG rel,SENP1 inh,SENP8 block-1,SENP6 inh,SENP7 inh,SENP8 block-2
CN(C1=C(N2CCCCC2)C(=O)c2ccccc2C1=O)c1ccccc1,13,-5,49*,46,15,19
CC[C@@]1(C(=O)OC)N[C@H](CN(C)C(=O)Nc2ccc(C(F)(F)F)cc2)[C@@H]2C(=O)N(C)C(=O)[C@@H]21,·,-1,6,3,-8,15
C/C(=N/Nc1ccc(C(=O)O)cc1)c1ccc(O)c(O)c1O,-6,1,47*,-6,-1,-17
COc1ccc(N2CCN(c3nc4c(c(=O)n(C)c(=O)n4C)n3Cc3ccccc3)CC2)cc1,50*,-1,31,-19,2,-4
O=c1c2ccccc2sc2ccc(Cl)cc12,13,-191,-139,39,58*,19
COc1ccc(C=C2SC(=S)N(CCCC(=O)Nc3ccc(C(=O)O)c(O)c3)C2=O)cc1OC,·,-47,17,·,·,·
c1ccc2c(c1)nnn1c3ccccc3nc21,15,·,·,96*,96*,86*
O=C1c2cccc(NCCNCCO)c2C(=O)c2cccc(NCCNCCO)c21,·,-4,44*,·,·,·
CCOC(=O)c1c(C)[nH]c(C(=O)C(C)OC(=O)c2oc3ccccc3c2COC)c1C (stereo unspecified),73*,1,14,-3,5,-1
COc1ccc(-c2nsc3c(SCc4ccccc4)ncnc23)cc1,-18,-4,-398,21,4,-8
CCC(=O)Nc1nnc(-c2ccccn2)o1,-10,0,-80,-2,8,6
Nc1nn2c(-c3ccccc3)cc(=O)[nH]c2c1N=Nc1ccc(Br)cc1,·,5,41*,·,·,·
Nc1nnnn1/N=C/c1cc(Cl)cc(Cl)c1OCc1ccc(Cl)cc1Cl,2,53*,-53,-4,-7,-1
CC1=NN(c2ccccc2)C(=O)/C1=C\c1c(C)[nH]n(-c2ccccc2)c1=O,-2,3,42*,2,7,3
CC(OC(=O)Cn1[nH]c(=O)c2ccccc2c1=O)C(=O)Nc1ccc(F)cc1Cl (stereo unspecified),13,3,20,-1,3,-3
Oc1ccc(N=Cc2ccc(O)c(O)c2)cc1,-4,-1,62*,39,8,23
COc1ccc(OC)c(CN2C(=O)CN(S(C)(=O)=O)CC2(C)C(=O)NCc2ccccc2)c1 (stereo unspecified),·,0,18,·,·,·
O=C(NCCN1CCCC1)c1ccccc1Cl,-4,0,17,0,0,2
Oc1ccc(NCc2ccccc2OCc2ccccc2)cc1,4,1,62*,50,12,-4
Cc1cc(NS(=O)(=O)c2ccc(NC(=O)COc3ccc(Br)cc3)cc2)nc(C)n1,-5,2,17,0,-5,-6
COc1cccc(NC(=S)Nc2cccc3ccccc23)c1,8,-8,-425,89*,42,88*
N/C(=N\OC(=O)Nc1ccc(Cl)cc1)c1ncc(C(F)(F)F)cc1Cl,-1,1,20,-22,5,-5
Cc1ccc(CNc2ccc3c(c2)OCO3)cc1,-6,-24,-108,·,·,·
CCCCNC(=O)C1c2ccccc2OCC(=O)N1CCOC (stereo unspecified),·,-2,5,·,·,·
CC(=O)C(C(C)=O)C1(O)C(=O)c2ccccc2C1=O,8,1,61*,40,18,-15
SMILES,Platelet DG rel,SENP1 inh,SENP8 block-1,SENP6 inh,SENP7 inh,SENP8 block-2
Nc1ccc2c(c1)C/C(=C/c1ccco1)C2=O,3,-28,-387,-40,-8,-3
Cc1cc(/C=C2\C(=O)NN(c3ccccc3)C2=O)c(C)n1-c1ccccc1O,9,3,53*,8,34,19
Cc1ccc2cc(NC(=O)c3cccc(F)c3)ccc2n1,11,-3,25,58*,40,31
COc1ccc(N/C=C/C(=O)c2ccc3c(c2)OCO3)cc1OC,15,-12,-4,35,-19,12
Cc1ccc(/C=C/C(=O)O)cc1S(=O)(=O)N1CCc2ccccc2C1,10,0,10,-9,-2,0
COc1ccc2c(c1)[C@H]1[C@H](CO2)[C@H](c2ccccc2)[C@]2(C)C(=O)N[C@@H](C)C(=O)N12,·,·,·,6,-3,3
CCCCc1ccc(N/C(N)=N/c2nc(C)cc(C)n2)cc1,-5,1,40,-39,-7,-2
COc1ccc(OC)c2c1C(=O)C(Cl)=C(Cl)C2=O,66*,-41,-405,3,7,-4
COc1cccc(/C=C2\SC(=S)N(CCCC(=O)N3CCCCC3)C2=O)c1,18,0,26*,29,-5,2
CC(C)C(NC(=O)CN(c1ccc2c(c1)OCCO2)S(=O)(=O)c1ccccc1)C(C)C,-11,0,17,-4,6,12
CCOC(=O)Cn1c(=O)c(-c2ccccc2N)nc2ccccc21,-26,-5,-6,-1,-1,8
Cc1cccc(N=C/C(C(=O)C(F)(F)F)=C(\O)c2ccco2)c1,17,-63,-135,77*,83*,28
O/N=C\c1ccc2noc(-c3ccc(Cl)cc3)c2c1,9,-13,17,-2,-1,-9
CC1=NN(c2ccccc2)C(=O)C1=Cc1ccccc1,·,2,50*,·,·,·
COc1cccc(Cn2c(C(C)n3c(-c4cnccn4)nc4ccccc43)nc3ccccc32)c1 (stereo unspecified),·,1,-391,·,·,·
Cc1nn(CC(=O)Nc2cccnc2)c(C)c1[N+](=O)[O-],61*,4,22,-13,-3,-8
CC1OC(CC(=O)O)CC2=C1C(=O)c1c(O)cccc1C2=O (stereo unspecified),·,0,89*,·,·,·
CC(=O)NCc1cn2c(C)csc2n1,83*,0,18,-6,-8,2
Cc1ccc(SCC(=O)Nc2ccccc2N2CCOCC2)cc1,-7,0,0,0,-17,-8
CN(C)/N=C/C=C1\CC/C(=C\c2ccc(F)c(F)c2)C1=O,2,25,52*,5,-9,-5
CSc1ccc(/C=N/NC(=O)CNc2cccc3ccccc23)cc1,1,-40,-295,73*,40,48
C/C(=N\NC(=O)c1ccc(Br)cc1)C1C(=O)c2ccccc2C1=O,15,2,18,97*,57*,94*
Cc1nc(NNC(=O)c2ccc([N+](=O)[O-])cc2)cc(-c2ccccc2)n1,-5,4,17,-12,0,2
Fc1cccc(/C=N/N=C/c2cccc(F)c2)c1,-22,2,4,31,38,15
CCOC(=O)C1(C)CCCCN1C(=O)c1cccc(Cl)c1 (stereo unspecified),·,1,-2,·,·,·
